Assay outcomes: PubChem BioAssay, several laboratories
Most compounds without a hit are left out; they make up all but 2.6% or so of the library.
EP2 modulator – modulates human prostaglandin E2 receptor EP2 signaling; hit rate 0.83% among 260,000; P43116; EP2-expressing cells, cAMP HTRF FRET, PGE2 co-stimulation; AID 940; induction, % at 25 µM;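 active = compounds whose cAMP rise, as percent of the full-agonist control response, exceeds 60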;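 note: rat C6 glioma line stably carrying human EP2 under a CMV promoter; the protocol text gives 20 µM as final concentration; 100% = response of wells given 1 µM PGE2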
MC4R antag cAMP – antagonists of human melanocortin 4 receptor (MC4R); inhibition, % at 6.5 µM; hit rate 0.48% among 360,000; MC4R-expressing cells, MTII-stimulated cAMP, LANCE TR-FRET; AID 540295; P32245;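 active = inhibition above its plate's cutoff, the mean of tested wells on that plate plus 3 SD, cut at about 29% in these data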;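 note: 0% = Melanotan II alone and 100% = Melanotan II plus saturating MCL0020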
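Material: U2OS-MC4R stable cell line | Reagent: Melanotan II challenge after compound preincubation | Doses: One concentration, 6.5 µM nominal | Incubation: 30-min compound preincubation, 1-h Melanotan II challenge, 1-h detection, room temperature | Signal: TR-FRET cAMP assay | Replicates: One well per compound, no replicates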
Exocytosis inh – blocks lytic granule exocytosis | TALL-104 LAMP-1 surface exposure, flow cytometry; cells stimulated with thapsigargin and PMA | inhibition, % at 10 µM | hit rate 0.66% among 360,000;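 active = inhibition above about 55%, limit read from the data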
MC4R barr agon – agonists of human melanocortin 4 receptor (MC4R) beta-arrestin. AID 540308. activation, % at 8.9 µM. hit rate 0.98% among 360,000. P32245. U2OS MC4R beta-arrestin complementation, luminescence; percent of melanotan II response, DMSO zero;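 active = activation above a per-plate cutoff, the mean activation of sample wells on that plate plus 3 SD, cut at about 8% in these data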
PGE2 EP2 inh – EP2 receptor (human) inhibition; P43116; C6 glioma cells expressing human EP2, cAMP TR-FRET; cells stimulated with saturating PGE2; inhibition, % at 25 µM; hit rate 0.52% among 260,000; AID 1422;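 active = percent inhibition above 40 after rounding to a whole number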;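 note: rat C6 glioma host cells with rolipram phosphodiesterase inhibitor present; the protocol text gives 20 µM as final concentration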
T cell HTS – T cell immune modulators affecting CD8 T cell-vesicle binding. 2C CD8+ T cell-vesicle binding, flow cytometry; stronger effect = lower value. response (vesicle binding), % at 7 µM. hit rate 0.068% among 330,000. AID 2052;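 active = response, share of CD8 T cells binding vesicles, and their 90th percentile fluorescence all below set limits, cut at about 80% in these data, passing the limit was not always enough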;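 note: values below 100% mean blocked vesicle binding to the CD8+ T cells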
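Incubation: binding step 1.5 h, 37 °C, antibody labelling 20 min, ice; system: murine 2C transgenic CD8+ T lymphocytes; technique: cytometric PE anti-B7-1 and Alexa647 anti-CD8 signals after 1% paraformaldehyde fixation; also added: QL9-charged Drosophila Ld/ICAM-1/B7-1 vesicles; control set: naked versus QL9-loaded vesicles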
MC4R barr conf – human MC4R beta-arrestin agonism confirmation | shares compounds with MC4R barr agon | U2OS MC4R beta-arrestin recruitment, luminescence; scaled DMSO 0%, Melanotan II 100% | activation, % at 8.9 µM | hit rate 31% among 2,400 | AID 602192;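 active = mean activation across replicates above the hit cutoff set in the earlier primary screen, cut at about 8% in these data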
MOR-DOR barr ag – OPRM1-OPRD1 heterodimer agonism counter-screen | shares compounds with MC4R barr agon | U2OS PathHunter beta-arrestin, beta-gal luminescence; percent of deltorphin B response, DMSO zero | activation, % at 9.2 µM | hit rate 5.8% among 2,400;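 active = mean activation across replicates exceeds the hit threshold derived in the earlier primary screen, cut at about 18% in these data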;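 note: 100% = deltorphin B at 0.9 µM final and 0% = DMSO alone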
An asterisk follows results filed as active; · = not tested or not shown.

SMILES	EP2 modulator	MC4R antag cAMP	Exocytosis inh	MC4R barr agon	PGE2 EP2 inh	T cell HTS	MC4R barr conf	MOR-DOR barr ag
COCc1nnc(NC(=O)c2cccc(OC)c2)s1	-9	·	·	·	9	·	·	·
CC(=O)c1cc2c(cc1NC(=O)c1ccc(C)cc1)OCCO2	·	1	3	9.6*	·	312	2	1
NC(=O)c1cc([N+](=O)[O-])ccc1NCCc1ccccc1	·	4	16	0	·	219	·	·
CN1C(=O)[C@H]2[C@@H](c3ccc(C(F)(F)F)cc3)N[C@]3(CCCN(Cc4ccc(Cl)cc4)C3=O)[C@H]2C1=O	·	16	-3	9.7*	·	·	-3	2
O=C(COc1ccccc1)Nc1nnc(COc2ccccc2)s1	·	2	-14	9.9*	·	522	-5	3
COc1ccc(-c2sc3cc(OC)c(OC)cc3c2C#CC(C)(C)O)cc1	·	2	49	0	·	408	·	·
COc1ccc(CCN2C(=O)c3ccncc3C2=O)cc1OC	18	7	7	14*	23	461	1	3
CCC(=O)c1cc2c(cc1NC(=O)c1ccc(C)cc1)OCCO2	25	1	-1	1	11	64	·	·
C(=N\NC1=Nc2cccc3cccc1c23)/c1ccccc1	-10	-8	2	14*	6	268	1	4
COc1ccc(CCNc2cn[nH]c(=O)c2Cl)cc1OC	7	9	-2	-1	11	113	·	·
CCC(C)(C)NC(=O)C(c1ccncc1)N(C(=O)c1sc(C)nc1C)c1ccc(F)cc1 (stereo not drawn)	10	-1	6	0	5	248	·	·
Cc1nc(N)sc1C(=O)N/N=C/c1ccco1	11	-4	0	1	6	353	·	·
CC(=O)Nc1cc(-c2ccccc2)cn2c(-c3ccc(F)c(Cl)c3)cnc12	·	-3	41	22*	·	·	21*	4
CC(C)=CCC[C@](C)(OC1OC(COC2OCC(O)C(O)C2O)C(O)C(O)C1O)C1CC[C@]2(C)C1C(O)CC1[C@@]3(C)CCC(O[C@@H]4O[C@H](CO)C(O)C(O)C4O[C@@H]4OC(CO)C(O)C(O)C4O)C(C)(C)C3CC[C@]12C (stereo partly drawn)	·	1	0	0	·	196	·	·
NC(=O)CC(NC(=O)c1ccc(Br)cc1)c1ccc(NCCc2ccc(F)cc2)c([N+](=O)[O-])c1 (stereo not drawn)	-29	3	-7	13*	22	690	-1	3
COC(=O)c1sc2nc(C)cc(C)c2c1N	3	8	1	0	5	329	·	·
O=C1COc2ccc(S(=O)(=O)N3CCCC3)cc2N1	·	5	15	2	·	375	·	·
COc1cccc(-c2cnc3c(NC=O)cc(-c4ccc(S(C)(=O)=O)cc4)cn23)c1	·	-17	-12	6	·	·	·	·
CC(=O)Nc1cc(-c2cccc(NS(C)(=O)=O)c2)cn2c(-c3ccccc3)cnc12	·	5	-20	12*	·	·	20*	4
COc1ccc(-c2sc3ccc(N4CCOCC4)cc3c2C#CC(C)(C)O)cc1	·	18	-2	23*	·	469	8	2
COC(=O)c1cc(F)c(-n2cncn2)c(F)c1	1	-2	-1	1	10	265	·	·
O=C(/C=C/c1ccc(OCCCF)cc1)NCc1ccc(Cl)cc1	-18	-1	-5	15*	·	281	2	4
O=C(/C=C/c1cccc(F)c1)OCC(=O)N1CCc2ccccc21	·	8	0	28*	·	381	0	3
OC(c1ccc(-c2ccccc2)cc1)c1ncc(-c2ccc(F)cc2)[nH]1 (stereo not drawn)	·	8	-5	10*	·	·	7	15
CCCCn1nc(C(=O)Nc2ccc3c(c2)OCO3)c2ccccc2c1=O	·	10	8	0	·	687	·	·
SMILES	EP2 modulator	MC4R antag cAMP	Exocytosis inh	MC4R barr agon	PGE2 EP2 inh	T cell HTS	MC4R barr conf	MOR-DOR barr ag
OC(c1cccc(F)c1)c1ncc(-c2ccc(Oc3ccccc3)cc2)[nH]1 (stereo not drawn)	·	17	29	10*	·	·	4	10
COc1ccc(N=c2oc3c(OC)cccc3cc2C(=O)NCc2ccco2)c(OC)c1	47	17	0	32*	4	466	13*	25*
NC(=O)c1ccc(N=Nc2c(O)c3ccccc3[nH]c2=O)cc1	-21	·	·	·	14	141	·	·
CCCCn1c(=O)c(CCC(=O)OCC(=O)Nc2cc(Cl)ccc2OC)nc2ccccc21	5	7	-2	-2	8	278	·	·
Cc1ccc(C(=O)NC(=S)Nc2ccc(NC(=O)c3cccs3)cc2)cc1[N+](=O)[O-]	14	4	-2	29*	5	155	5	8
CCOc1ccc(N(CC(=O)N2CCc3ccccc32)S(=O)(=O)c2c(C)noc2C)cc1	30	6	-3	-2	19	514	·	·
Nc1ccccc1Nc1cccc(C(F)(F)F)c1	5	-2	-2	1	12	249	·	·
Cc1ccc(NC(=O)CSc2ccccc2NC(=O)c2ccccc2)cc1Cl	-33	12	-4	13*	8	201	8	24*
Cc1cc(-c2nc3ccccc3s2)ccc1N	-35	8	-10	-1	8	·	·	·
CCOc1ccccc1NC(=O)c1ccc2[nH]c(C)c(C)c2c1	·	11	-6	12*	·	247	1	8
CC1CCC(C(C)C)C(OC(=O)COC(=O)c2cccn2C)C1 (stereo not drawn)	40	10	0	-1	18	192	·	·
C/C(=N\NC(=O)c1ccc(Cl)cc1)c1cccs1	-26	-2	1	2	4	·	·	·
C=CCn1c(O)c(C2=c3ccccc3=NC2=O)s/c1=N/c1nccs1	18	-4	6	10*	·	395	0	4
COc1ccc(CC(=O)OCc2cc3cccc(C)c3[nH]c2=O)cc1	1	9	2	21*	7	260	8	5
O=C(NC(=S)Nc1ccc(NC(=O)c2cccs2)cc1)c1cc2ccccc2o1	-8	-4	0	26*	6	296	9.6*	10
Cc1nc(C(=O)Nc2cc(F)cc(Cl)c2)sc1C1(C)CC(c2ccccc2)=NO1 (stereo not drawn)	·	3	-6	0	13	·	·	·
